Experimental data reported in ChEMBL document CHEMBL1146292, “Dual serotonin transporter/histamine H3 ligands: Optimization of the H3 pharmacophore” (Bioorg Med Chem Lett, 2007).

What was measured:
[1] = biological target: Sodium-dependent serotonin transporter (Homo sapiens, UniProt P31645); test: Binding affinity to human SERT
[2] = biological target: Histamine H3 receptor (Homo sapiens, UniProt Q9Y5N1); test: Binding affinity to human histamine H3 receptor
Procedure, shortened: (§1)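 Means of at least three independent experiments, each run in triplicate; standard error of the mean reported.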

[3] = biological target: Sodium-dependent serotonin transporter (Rattus norvegicus, UniProt P31652); test: Binding affinity to rat SERT; procedure, shortened: as §1
[4] = Drug level in mouse brain at 10 mg/kg, ip after 1 hr; format: ADME, organism-based; design: dose 10 mg/kg, route intraperitoneal; conditions: read-out: Drug uptake
Procedure, shortened: (§2)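 Mice given a single 10 mg/kg intraperitoneal dose. Brain drug concentration measured at 1 h and at 24 h post-dose, n = 3.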

[5] = Drug level in mouse brain at 10 mg/kg, ip after 24 hrs; format: ADME, organism-based; design: dose 10 mg/kg, route intraperitoneal; conditions: read-out: Drug uptake; procedure, shortened: as §2
[6] = tested on: Mus musculus; test: Effect on 5-HTP-induced head twitch in mouse at 10 mg/kg, ip after 1 hr relative to control; format: functional; conditions: route intraperitoneal
Procedure, shortened: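 5-HTP-induced head-twitch model in mice. Test agent given at 10 mg/kg intraperitoneally, n = 4 per compound. Head twitches scored at 1 h and 24 h post-dose and expressed as percent of the control response.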

Sequence of Sodium-dependent serotonin transporter (Rattus norvegicus, UniProt P31652) (P31652 whole entry): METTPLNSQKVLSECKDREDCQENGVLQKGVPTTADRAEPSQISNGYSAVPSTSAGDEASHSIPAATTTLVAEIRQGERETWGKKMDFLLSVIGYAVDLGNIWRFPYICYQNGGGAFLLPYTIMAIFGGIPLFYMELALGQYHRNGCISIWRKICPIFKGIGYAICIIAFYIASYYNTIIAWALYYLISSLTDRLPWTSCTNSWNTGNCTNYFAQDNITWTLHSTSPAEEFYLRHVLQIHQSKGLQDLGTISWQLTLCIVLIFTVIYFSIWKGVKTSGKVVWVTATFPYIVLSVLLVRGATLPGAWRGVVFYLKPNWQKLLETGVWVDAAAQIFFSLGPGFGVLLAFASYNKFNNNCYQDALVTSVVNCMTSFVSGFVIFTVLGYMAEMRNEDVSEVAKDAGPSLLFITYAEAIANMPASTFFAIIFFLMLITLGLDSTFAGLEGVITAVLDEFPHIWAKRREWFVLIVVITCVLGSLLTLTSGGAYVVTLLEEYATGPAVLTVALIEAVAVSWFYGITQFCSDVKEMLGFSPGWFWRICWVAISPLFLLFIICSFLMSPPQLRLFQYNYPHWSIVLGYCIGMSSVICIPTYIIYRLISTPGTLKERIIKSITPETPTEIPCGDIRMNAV
Sequence of Histamine H3 receptor (Q9Y5N1 whole entry): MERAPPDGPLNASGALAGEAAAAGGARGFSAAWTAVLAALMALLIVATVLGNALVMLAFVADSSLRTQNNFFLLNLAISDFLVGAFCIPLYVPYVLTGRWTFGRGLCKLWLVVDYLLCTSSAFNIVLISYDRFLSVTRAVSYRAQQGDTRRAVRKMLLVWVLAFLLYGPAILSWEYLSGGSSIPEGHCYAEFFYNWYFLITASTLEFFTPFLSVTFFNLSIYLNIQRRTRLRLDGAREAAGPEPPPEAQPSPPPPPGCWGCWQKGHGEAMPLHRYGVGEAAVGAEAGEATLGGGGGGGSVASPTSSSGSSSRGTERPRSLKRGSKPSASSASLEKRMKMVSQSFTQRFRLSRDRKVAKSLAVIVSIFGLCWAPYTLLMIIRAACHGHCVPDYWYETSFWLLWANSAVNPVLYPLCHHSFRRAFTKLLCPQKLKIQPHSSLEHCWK
Sequence of Sodium-dependent serotonin transporter (Homo sapiens, UniProt P31645) (P31645 whole entry): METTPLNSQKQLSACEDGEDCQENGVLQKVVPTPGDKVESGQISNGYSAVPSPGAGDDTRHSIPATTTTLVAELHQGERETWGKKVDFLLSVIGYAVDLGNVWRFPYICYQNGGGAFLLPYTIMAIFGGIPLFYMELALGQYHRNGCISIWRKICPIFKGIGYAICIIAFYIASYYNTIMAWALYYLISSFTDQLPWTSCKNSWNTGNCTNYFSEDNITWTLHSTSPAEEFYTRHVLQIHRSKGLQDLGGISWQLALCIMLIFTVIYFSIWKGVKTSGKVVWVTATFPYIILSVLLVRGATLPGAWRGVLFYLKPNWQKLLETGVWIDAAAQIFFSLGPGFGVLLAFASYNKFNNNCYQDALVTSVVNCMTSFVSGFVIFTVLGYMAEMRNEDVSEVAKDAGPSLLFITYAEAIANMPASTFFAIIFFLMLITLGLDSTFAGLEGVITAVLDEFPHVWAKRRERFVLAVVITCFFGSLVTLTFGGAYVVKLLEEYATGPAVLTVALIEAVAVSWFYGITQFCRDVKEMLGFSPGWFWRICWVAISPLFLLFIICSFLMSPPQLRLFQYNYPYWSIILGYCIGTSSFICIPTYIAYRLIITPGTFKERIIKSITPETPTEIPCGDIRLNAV

Row | SMILES | Ki [1] [nM] | Ki [2] [nM] | Ki [3] [nM] | concentration at 1 h [4] [µM] | concentration at 24 h [5] [µM] | Activity [6] [%]
1 | COc1ccc(C2CN(C)Cc3cc(OCCCN4CCN(c5ccc(C(F)(F)F)cc5)CC4)ccc32)cc1 (centres undefined) | 33 | 1440 | 25 |  |  | 
2 | COc1ccc(C2CN(C)Cc3cc(OCCCN4CCN(C(=O)c5cccn5C)CC4)ccc32)cc1 (centres undefined) | 8.8 | 2610 | 8.4 |  |  | 
3 | COc1ccc(C2CN(C)Cc3cc(OCCCN4CCN(C(C)=O)CC4)ccc32)cc1 (centres undefined) | 42 | 267 | 15 |  |  | 
4 | COc1ccc(C2CN(C)Cc3cc(OCCCN4CCN(C(=O)C(C)C)CC4)ccc32)cc1 (centres undefined) | 15 | 509 | 15 |  |  | 
5 | COc1ccc(C2CN(C)Cc3cc(OCCCNC4CC4)ccc32)cc1 (centres undefined) | 19.3 | 38 | 3 |  |  | 
6 | COc1ccc(C2CN(C)Cc3cc(OCCCN(C4CC4)C4CC4)ccc32)cc1 (centres undefined) | 9.7 | 7.4 | 7.6 |  |  | 
7 | COc1ccc(C2CN(C)Cc3cc(OCCCN4CCOCC4)ccc32)cc1 (centres undefined) | 6.5 | 3.8 | 4.8 | 12.5 | < 1 | >500
8 | COc1ccc(C2CN(C)Cc3cc(OCCCN4CCC(F)CC4)ccc32)cc1 (centres undefined) | 2.9 |  | 1.6 | 6.1 | 2.5 | >500
9 | COc1ccc(C2CN(C)Cc3cc(OCCCN4CCCC(F)(F)C4)ccc32)cc1 (centres undefined) | 8.2 |  | 10 |  |  | 
10 | COc1ccc(C2CN(C)Cc3cc(OCCCN4CCC(CO)CC4)ccc32)cc1 (centres undefined) | 3.2 | 9.5 | 2 |  |  | 
11 | COc1ccc(C2CN(C)Cc3cc(OCCCN4CCC(C(F)(F)F)CC4)ccc32)cc1 (centres undefined) | 14 | 40 | 19 |  |  | 
12 | COc1ccc(C2CN(C)Cc3cc(OCCCN4CCS(=O)(=O)CC4)ccc32)cc1 (centres undefined) | 12 | 106 | 6.3 |  |  | 
13 | COc1ccc(C2CN(C)Cc3cc(OCCCN4CCC4)ccc32)cc1 (centres undefined) | 4.8 |  | 1 |  |  | 
14 | COc1ccc(C2CN(C)Cc3cc(OCCCN4CCC(F)(F)C4)ccc32)cc1 (centres undefined) | 7.3 | 9.5 | 8 |  |  | 
15 | COc1ccc(C2CN(C)Cc3cc(OCCCN4CCN(c5ccccc5O)CC4)ccc32)cc1 (centres undefined) | 7.2 | 1110 | 5.7 |  |  | 
16 | COc1ccc(C2CN(C)Cc3cc(OCCCN4CCN(c5ccncc5)CC4)ccc32)cc1 (centres undefined) | 4 | 3.3 | 5.3 |  |  | 
17 | COc1ccc(C2CN(C)Cc3cc(OCCCN4CCN(C5CC5)CC4)ccc32)cc1 (centres undefined) | 18 | 30 | 10 |  |  | 
18 | COc1ccc(C2CN(C)Cc3cc(OCCCN4CCN(C(C)C)CC4)ccc32)cc1 (centres undefined) | 1.8 | 9.7 | 1.3 |  |  | 
19 | COc1ccc(C2CN(C)Cc3cc(OCCCN4CCC(O)CC4)ccc32)cc1 (centres undefined) | 3.8 | 11 | 1.2 |  |  | 
20 | COc1ccc(C2CN(C)Cc3cc(OCCCN4CCC(C#N)CC4)ccc32)cc1 (centres undefined) | 5.3 | 7.4 | 5.3 |  |  | 
21 | COc1ccc(C2CN(C)Cc3cc(OCCCN4CCN(c5ccc(C#N)cc5)CC4)ccc32)cc1 (centres undefined) | 8 | 144 | 3.3 |  |  | 
22 | COc1ccc(C2CN(C)Cc3cc(OCCCN4CCC(F)(F)CC4)ccc32)cc1 (centres undefined) | 6.5 | 8.7 | 5.7 |  |  | 
23 | CCN1CCN(CCCOc2ccc3c(c2)CN(C)CC3c2ccc(OC)cc2)CC1 (centres undefined) |  | 12 | 1.5 |  |  | 
24 | COc1ccc(C2CN(C)Cc3cc(OCCCN4CC(F)(F)C4)ccc32)cc1 (centres undefined) | 2.9 | 69 |  |  |  | 
25 | CCNCCCOc1ccc2c(c1)CN(C)CC2c1ccc(OC)cc1 (centres undefined) | 3.4 | 47 | 0.73 |  |  | 
26 | COc1ccc(C2CN(C)Cc3cc(OCCCN4CCN(c5nccs5)CC4)ccc32)cc1 (centres undefined) | 5.3 | 268 | 2.7 |  |  | 
27 | CCN(CC)CCCOc1ccc2c(c1)CN(C)CC2c1ccc(OC)cc1 (centres undefined) |  | 1.7 | 2.2 |  |  | 
28 | COc1ccc(C2CN(C)Cc3cc(OCCCN4CCN(C(=O)c5ccncc5)CC4)ccc32)cc1 (centres undefined) | 19 | 2840 | 21 |  |  | 
